Results published in ChEMBL document CHEMBL4014326, “Discovery of an Orally Bioavailable Benzimidazole Diacylglycerol Acyltransferase 1 (DGAT1) Inhibitor That Suppresses Body Weight Gain in Diet-Induced Obese Dogs and Postprandial Triglycerides in Humans” (J Med Chem, 2017).
Converted amounts (≈) assume the structure as drawn. The source made the active and inactive calls. The calls are words filed in the database; no cut-off is given here.

Columns and labels:
[1] = Ratio of IC50 for DGTA1 in mouse C2C12 cells to IC50 for recombinant human His6-tagged DGAT1; format: cell-based
Summary of the method: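 Ratio of the C2C12 cellular IC50 to the enzymatic IC50. Enzyme assay: Sf9 membranes expressing human His6-DGAT1 with 50 µM diolein and 50 µM oleoyl-CoA in 50 mM HEPES pH 7.5, 5 mM MgCl2 and 10% ethanol, 30 min at room temperature. Triolein was read by LC-MS/MS, with a 10-point, 3-fold dose response run in duplicate.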

[2] = Permeability across basolateral to apical side in human Caco2 cells; format: ADME, cell-based; conditions: Caco-2, read-out: permeability
Summary of the method: (§1)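 Caco-2 monolayer permeability was measured in the A-B and B-A directions, and the efflux ratio was taken as B-A/A-B.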

[3] = Oral bioavailability in Sprague-Dawley rat at 3 mg/kg by LC/MS/MS analysis; format: ADME, organism-based; conditions: in vivo
Summary of the method: (§2)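 Male Sprague-Dawley rats, 200-300 g, dosed iv (n = 2) or po (n = 3) as solutions in NMP/PG or PEG400/ETPGS vehicles. Blood was taken from a jugular vein catheter at 0.083 (iv only), 0.25, 0.5, 1, 2, 4, 6 and 8 h into EDTA tubes, and plasma was analysed by LC-MS/MS. Values are means ± SD.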

[4] = Tmax in Sprague-Dawley rat 3 mg/kg, po by LC/MS/MS analysis; format: ADME, organism-based; conditions: in vivo; summary of the method: as §2
[5] = Permeability across apical to basolateral side in human Caco2 cells; format: ADME, cell-based; conditions: Caco-2, read-out: permeability; summary of the method: as §1
[6] = Volume of distribution at steady state in Sprague-Dawley rat at 1 mg/kg, iv by LC/MS/MS analysis; format: ADME, organism-based; conditions: in vivo, read-out: Vdss; summary of the method: as §2
[7] = AUC (0 to 8 hrs) in Sprague-Dawley rat at 3 mg/kg, po by LC/MS/MS analysis; format: ADME, organism-based; set-up: dose 3 mg/kg, time < 8 hr, route oral; conditions: in vivo; summary of the method: as §2
[8] = Cmax in Sprague-Dawley rat at 3 mg/kg, po by LC/MS/MS analysis; format: ADME, organism-based; set-up: dose 3 mg/kg, route oral; conditions: in vivo; summary of the method: as §2
[9] = Half life in Sprague-Dawley rat at 1 mg/kg, iv by LC/MS/MS analysis; format: ADME, organism-based; conditions: in vivo; summary of the method: as §2
[10] = Clearance in Sprague-Dawley rat at 1 mg/kg, iv by LC/MS/MS analysis; format: ADME, organism-based; conditions: in vivo; summary of the method: as §2
[11] = AUC (0 to 8 hrs) in Sprague-Dawley rat at 1mg/kg, iv by LC/MS/MS analysis; format: ADME, organism-based; set-up: time < 8 hr, dose 1 mg/kg, route intravenous; conditions: in vivo; summary of the method: as §2
[12] = molecular target: T1, Diacylglycerol O-acyltransferase 1 (Mus musculus, UniProt Q9Z2A7); test: Inhibition of DGTA1 in mouse C2C12 cells assessed as inhibition of triglyceride formation after 2 hrs by LC/MS/MS analysis; format: cell-based
T1 sequence (Q9Z2A7 whole entry): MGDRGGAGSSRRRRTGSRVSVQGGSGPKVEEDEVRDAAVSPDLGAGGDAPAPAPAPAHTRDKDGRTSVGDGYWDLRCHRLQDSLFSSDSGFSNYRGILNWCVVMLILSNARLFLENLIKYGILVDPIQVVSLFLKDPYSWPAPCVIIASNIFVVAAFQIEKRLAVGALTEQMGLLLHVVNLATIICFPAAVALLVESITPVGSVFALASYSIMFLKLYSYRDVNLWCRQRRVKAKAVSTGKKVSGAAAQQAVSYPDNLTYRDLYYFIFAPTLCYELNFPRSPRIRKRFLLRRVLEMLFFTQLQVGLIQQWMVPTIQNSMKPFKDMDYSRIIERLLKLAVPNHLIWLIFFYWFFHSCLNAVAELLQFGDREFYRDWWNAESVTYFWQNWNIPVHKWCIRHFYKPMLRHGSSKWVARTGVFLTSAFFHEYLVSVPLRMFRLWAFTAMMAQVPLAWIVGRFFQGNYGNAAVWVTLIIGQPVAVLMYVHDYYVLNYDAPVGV
Summary of the method: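 C2C12 cells were seeded in DMEM with 5 mM glucose and 10% FBS for 18 h at 37 °C. Medium was then replaced with DMEM, 5 mM glucose and 250 µM oleate-BSA plus inhibitor (0.5% DMSO final) for 2 h at 37 °C. Cells were extracted with butanol containing tripalmitolein internal standard and triglyceride was read by LC-MS/MS. An 11-point, 3-fold dose response was run in quadruplicate.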

[13] = Drug level in dog hepatocytes treated with [3H]-3-(4-(6-(5-(4-Methoxyphenyl)-1,3,4-oxadiazol-2-yl)-1H-benzo[d]imidazol-2-yl)-3,5-dimethylphenyl)-2,2-dimethylpropanoic acid at 12.5 uM after 18 hrs; format: ADME, cell-based, Canis lupus familiaris, Hepatocyte
Summary of the method: (§3)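 [3H]-labelled compound (12.5 µM) was incubated for 18 h with rat, dog, monkey or human hepatocytes, and metabolites were profiled.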

[14] = Drug level in rat hepatocytes treated with [3H]-3-(4-(6-(5-(4-Methoxyphenyl)-1,3,4-oxadiazol-2-yl)-1H-benzo[d]imidazol-2-yl)-3,5-dimethylphenyl)-2,2-dimethylpropanoic acid at 12.5 uM after 18 hrs; format: ADME, cell-based, Hepatocyte; summary of the method: as §3
[15] = Drug level in monkey hepatocytes treated with [3H]-3-(4-(6-(5-(4-Methoxyphenyl)-1,3,4-oxadiazol-2-yl)-1H-benzo[d]imidazol-2-yl)-3,5-dimethylphenyl)-2,2-dimethylpropanoic acid at 12.5 uM after 18 hrs; format: ADME, cell-based, Macaca mulatta, Hepatocyte; conditions: rhesus monkey; summary of the method: as §3
[16] = Drug level in human hepatocytes treated with [3H]-3-(4-(6-(5-(4-Methoxyphenyl)-1,3,4-oxadiazol-2-yl)-1H-benzo[d]imidazol-2-yl)-3,5-dimethylphenyl)-2,2-dimethylpropanoic acid at 12.5 uM after 18 hrs; format: ADME, cell-based, Hepatocyte; summary of the method: as §3
[17] = Solubility of the compound at pH 6.8 after 24 hrs; format: physicochemical; conditions: buffer
Summary of the method: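 Solubility was measured in pH 6.8 buffer after 24 h incubation.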

Canis familiaris [18] = test: Antiobesity activity in fasted Beagle dog assessed as postprandial triglyceride AUC in plasma at 1 mg/kg administered via oral gavage prior to 30 mins of […] measured after 4 hrs (reference value: 35400 +/- 8863 mg/dL.min); format: functional, organism-based; set-up: dose 1 mg/kg, time < 4 hr; conditions: Canis lupus familiaris
Rattus norvegicus = species: Rattus norvegicus; test: Antiobesity activity in rat assessed as suppression of postprandial triglyceride levels; format: functional
Homo sapiens = test: Antiobesity activity in high fat-fed human assessed as suppression of postprandial plasma triglyceride level compound administered as single oral dose; format: functional
Summary of the method: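 Randomized, double-blind, placebo-controlled single ascending dose study in overweight or obese healthy adults aged 18-55. Single oral doses of 5-600 mg (n = 8 per dose) or placebo (n = 12) were given. About 1 h after dosing, subjects ate a ~1000 kcal, 55% fat test meal, and plasma triglycerides were compared against an untreated baseline meal test monitored for 9 h.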

[19] = Plasma concentration in high fat diet-fed dog at 5 mg/kg, po qd administered via gavage measured after twenty-ninth dose; format: ADME, organism-based, Canis lupus familiaris
[20] = Plasma concentration in high fat diet-fed dog at 5 mg/kg, po administered via gelatin capsule after 90 mins
[21] = AUC (0 to 24 hrs) in dog plasma at 5 mg/kg, po after 24 hrs; format: ADME, organism-based, Canis lupus familiaris; set-up: time < 24 hr, dose 5 mg/kg, route oral
Canis familiaris [22] = test: Antiobesity activity in high fat diet-fed dog assessed as reduction in body weight gain at 5 mg/kg, po qd administered via gelatin capsule after 21 days relative to vehicle control; set-up: scale not given: the % may be the effect or the level left
[23] = Protein binding in dog plasma at 5 mg/kg, po after 24 hrs; format: ADME, organism-based, Canis lupus familiaris; conditions: read-out: PPB (converted)
Plasma = test: Unbound concentration in dog plasma at 5 mg/kg, po after 24 hrs; format: ADME, organism-based, Canis lupus familiaris; conditions: in vivo
[24] = AUC (0 to 8 hrs) in Sprague-Dawley rat at 5 mg/kg, po by LC/MS/MS analysis; format: ADME, organism-based; set-up: dose 5 mg/kg, time < 8 hr, route oral; conditions: in vivo; summary of the method: as §2
[25] = Oral bioavailability in Sprague-Dawley rat at 5 mg/kg by LC/MS/MS analysis; format: ADME, organism-based; conditions: in vivo; summary of the method: as §2
[26] = Tmax in Sprague-Dawley rat 5 mg/kg, po by LC/MS/MS analysis; format: ADME, organism-based; conditions: in vivo; summary of the method: as §2
[27] = Cmax in Sprague-Dawley rat at 5 mg/kg, po by LC/MS/MS analysis; format: ADME, organism-based; set-up: dose 5 mg/kg, route oral; conditions: in vivo; summary of the method: as §2

## Cc1cc(CCC(=O)O)cc(C)c1-c1nc2ccc(C(=O)Nc3ccc(C(C)(C)C)cc3)cc2[nH]1
[1]
  Ratio IC50: 10

## COc1ccc(-c2nnc(-c3ccc4nc(-c5c(C)cc(CCC(=O)O)cc5C)[nH]c4c3)o2)cc1
[2]
  Papp B→A: 9.2 ×10⁻⁶ cm/s
[3]
  bioavailability: 2%
[4]
  Tmax: 30 min
[5]
  Papp A→B: 1.4 ×10⁻⁶ cm/s
[6]
  Vd: 0.7 L/kg
[7]
  AUC(0-t) at 8 h: 0.103 µM·h
[8]
  Cmax: 40 nM
[9]
  half-life: 96 min
[10]
  clearance: 21 mL/min/kg
[11]
  AUC(0-t) at 8 h: 1.69 µM·h
[12]
  IC50: 181 nM

## Cc1cc(CC(C)(C)C(=O)O)cc(C)c1-c1nc2ccc(-c3nnc(-c4ccc(O)cc4)o3)cc2[nH]1
[13]
  Drug metabolism: Metabolite_Detected
[14]
  Drug metabolism: Metabolite_Detected
[15]
  Drug metabolism: Metabolite_Detected
[16]
  Drug metabolism: Metabolite_Detected

## Cc1cc(CC(C)(C)C(=O)O)cc(C)c1-c1nc2ccc(C(=O)Nc3ccc4ccccc4n3)cc2[nH]1
[17]
  solubility at 24 h: 8 µM (≈ 3.94 µg/mL)
[2]
  Papp B→A: 12.4 ×10⁻⁶ cm/s
[3]
  bioavailability: 23%
[4]
  Tmax: 30 min
[5]
  Papp A→B: 3.5 ×10⁻⁶ cm/s
[6]
  Vd: 0.4 L/kg
[7]
  AUC(0-t) at 8 h: 4.23 µM·h
[8]
  Cmax: 1720 nM
[9]
  half-life: 48 min
[10]
  clearance: 5.5 mL/min/kg
[11]
  AUC(0-t) at 8 h: 6.11 µM·h
[12]
  IC50: 954 nM

## COc1ccc(-c2nnc(-c3ccc4nc(-c5c(C)cc(CC(C)(C)C(=O)O[C@@H]6O[C@H](C(=O)O)[C@@H](O)[C@H](O)[C@H]6O)cc5C)[nH]c4c3)o2)cc1
[13]
  Drug metabolism: Metabolite_Detected
[14]
  Drug metabolism: Metabolite_Detected
[15]
  Drug metabolism: Metabolite_Detected
[16]
  Drug metabolism: Metabolite_Detected

## COc1ccc(-c2nnc(-c3ccc4nc(-c5c(C)cc(CC(C)(C)C(=O)O)cc5C)[nH]c4c3)o2)cc1
[1]
  Ratio IC50: 9
Canis familiaris [18]
  AUC: 308000 ng·h/mL
Rattus norvegicus
  Activity: Active
Homo sapiens
  Activity: Dose-dependent effect

## COc1ccc(-c2nnc(-c3ccc4nc(-c5c(C)cc(CC(C)(C)C(=O)O)cc5C)[nH]c4c3)o2)cc1.[Na+]
[19]
  concentration at 29 days: 930 nM
[20]
  concentration at 1.5 h: 738 nM
[21]
  AUC(0-t) at 24 h: 5.27 µM·h
Canis familiaris [22]
  Activity: 11%
[23]
  fraction unbound at 24 h: 0.009
Plasma
  Cp(f): 2 nM

## Cc1cc(CCC(=O)O)cc(C)c1-c1nc2ccc(C(=O)Nc3ccc4ccccc4n3)cc2[nH]1
[24]
  AUC(0-t) at 8 h: 0.405 µM·h
[25]
  bioavailability: 2%
[2]
  Papp B→A: 14.1 ×10⁻⁶ cm/s
[26]
  Tmax: 24 min
[5]
  Papp A→B: 1.4 ×10⁻⁶ cm/s
[6]
  Vd: 0.4 L/kg
[27]
  Cmax: 333 nM
[9]
  half-life: 102 min
[10]
  clearance: 6.9 mL/min/kg
[11]
  AUC(0-t) at 8 h: 5.23 µM·h
[12]
  IC50: 913 nM
